Results taken from ChEMBL document CHEMBL2346654, “Discovery of biological evaluation of pyrazole/imidazole amides as mGlu5 receptor negative allosteric modulators” (Bioorg Med Chem Lett, 2013).
pIC50: −log10 of the molar value. Values belong to the molecule of their own block, whether it stands above or below them. Active and inactive are the calls of the source. The calls are words filed in the database; no cut-off is given here.

Columns and labels:
[1] = biological target: Sodium-dependent dopamine transporter (Homo sapiens) (UniProt Q01959); assay: Inhibition of DAT (unknown origin) at 10 uM
[2] = Half life in mouse liver microsomes; conditions: liver microsomes
[3] = biological target: Histamine H1 receptor (Homo sapiens) (UniProt P35367); assay: Inhibition of histamine H1 receptor (unknown origin) at 10 uM
[4] = Half life in human liver microsomes; conditions: liver microsomes
[5] = biological target: Sodium-dependent noradrenaline transporter (Homo sapiens) (UniProt P23975); assay: Inhibition of NET (unknown origin) at 10 uM
[6] = Half life in rat plasma; assay type: ADME, cell-free
[7] = Half life in rat liver microsomes; conditions: liver microsomes
[8] = biological target: Amine oxidase [flavin-containing] A (Homo sapiens, UniProt P21397); assay: Inhibition of MAO-A (unknown origin) at 10 uM
[9] = biological target: Muscarinic acetylcholine receptor M1 (Homo sapiens) (UniProt P11229); assay: Inhibition of muscarinic M1 receptor (unknown origin) at 10 uM
Mus musculus [10] = assay: Antidepressant activity in ICR mouse assessed as decrease in immobility time at 50 mg/kg, po administered 1 hr before test measured for 4 mins following training for 2 mins by forced swimming test; assay type: functional; set-up: scale not given: the % may be the effect or the level left
Procedure, shortened: (§1)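 Mouse forced swim test: ICR mice dosed orally 1 h before testing; 2 min training, then immobility duration recorded over 4 min. Activity expressed as % decrease in immobility duration. Mean ± SEM, n = 8; Dunnett's multiple comparisons after one-way ANOVA (p < 0.05).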

[11] = biological target: Alpha-1D adrenergic receptor (Homo sapiens) (UniProt P25100); assay: Inhibition of adrenergic alpha1D receptor (unknown origin) at 10 uM
[12] = biological target: Sodium-dependent serotonin transporter (Homo sapiens) (UniProt P31645); assay: Inhibition of SERT (unknown origin) at 10 uM
[13] = biological target: Amine oxidase [flavin-containing] B (Homo sapiens, UniProt P27338); assay: Inhibition of MAO-B (unknown origin) at 10 uM
[14] = biological target: Metabotropic glutamate receptor 5 (Homo sapiens, UniProt P41594); assay: Negative allosteric modulation of human mGluR5 expressed in HEK293 cells assessed as calcium mobilization by FLIPR assay; assay type: functional, cell-based
[15] = biological target: Muscarinic acetylcholine receptor M2 (Homo sapiens) (UniProt P08172); assay: Inhibition of muscarinic M2 receptor (unknown origin) at 10 uM
[16] = biological target: 5-hydroxytryptamine receptor 2C (Homo sapiens) (UniProt P28335); assay: Inhibition of 5-HT2C receptor (unknown origin) at 10 uM
[17] = biological target: Adenosine receptor A2a (Homo sapiens) (UniProt P29274); assay: Inhibition of adenosine A2A receptor (unknown origin) at 10 uM
Mus musculus [18] = assay: Antidepressant activity in ip dosed ICR mouse assessed as decrease in immobility time administered 1 hr before test measured for 4 mins following training for 2 mins by forced swimming test
Mus musculus [19] = assay: Toxicity in ICR mouse assessed as induction of locomotor activity at 1 to 30 mg/kg, ip; assay type: organism-based; set-up: dose 1-30 mg/kg, route intraperitoneal; conditions: in vivo
Procedure, shortened: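 Locomotor activity tests in mice, run to separate antidepressant effect from hyperactivity. Compound given intraperitoneally over a dose range of 1 mg/kg to 30 mg/kg.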

Rattus norvegicus = assay: Antidepressant activity in rat assessed as decrease in immobility time at 10 mg/kg, ip by forced swimming test; assay type: functional; set-up: scale not given: the % may be the effect or the level left; conditions: route intraperitoneal
Procedure, shortened: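 Rat forced swim test with intraperitoneal dosing at 10 mg/kg. Read-out is % decrease in immobility duration. Dosing vehicle 5% DMSO + 5% Cremophore.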

[20] = Oral bioavailability in mouse; assay type: ADME, organism-based; conditions: in vivo
Procedure, shortened: (§2)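 Oral bioavailability (F) determined in mice and rats. Dosing vehicle 5% DMSO + 5% Cremophore.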

Mus musculus [21] = assay: Antidepressant activity in ICR mouse assessed as decrease in immobility time at 10 mg/kg, po administered 1 hr before test measured for 4 mins following training for 2 mins by forced swimming test; assay type: functional; set-up: scale not given: the % may be the effect or the level left; procedure, shortened: as §1
[22] = Oral bioavailability in rat; assay type: ADME, organism-based; conditions: in vivo; procedure, shortened: as §2

Sequence of Metabotropic glutamate receptor 5 (P41594 whole entry): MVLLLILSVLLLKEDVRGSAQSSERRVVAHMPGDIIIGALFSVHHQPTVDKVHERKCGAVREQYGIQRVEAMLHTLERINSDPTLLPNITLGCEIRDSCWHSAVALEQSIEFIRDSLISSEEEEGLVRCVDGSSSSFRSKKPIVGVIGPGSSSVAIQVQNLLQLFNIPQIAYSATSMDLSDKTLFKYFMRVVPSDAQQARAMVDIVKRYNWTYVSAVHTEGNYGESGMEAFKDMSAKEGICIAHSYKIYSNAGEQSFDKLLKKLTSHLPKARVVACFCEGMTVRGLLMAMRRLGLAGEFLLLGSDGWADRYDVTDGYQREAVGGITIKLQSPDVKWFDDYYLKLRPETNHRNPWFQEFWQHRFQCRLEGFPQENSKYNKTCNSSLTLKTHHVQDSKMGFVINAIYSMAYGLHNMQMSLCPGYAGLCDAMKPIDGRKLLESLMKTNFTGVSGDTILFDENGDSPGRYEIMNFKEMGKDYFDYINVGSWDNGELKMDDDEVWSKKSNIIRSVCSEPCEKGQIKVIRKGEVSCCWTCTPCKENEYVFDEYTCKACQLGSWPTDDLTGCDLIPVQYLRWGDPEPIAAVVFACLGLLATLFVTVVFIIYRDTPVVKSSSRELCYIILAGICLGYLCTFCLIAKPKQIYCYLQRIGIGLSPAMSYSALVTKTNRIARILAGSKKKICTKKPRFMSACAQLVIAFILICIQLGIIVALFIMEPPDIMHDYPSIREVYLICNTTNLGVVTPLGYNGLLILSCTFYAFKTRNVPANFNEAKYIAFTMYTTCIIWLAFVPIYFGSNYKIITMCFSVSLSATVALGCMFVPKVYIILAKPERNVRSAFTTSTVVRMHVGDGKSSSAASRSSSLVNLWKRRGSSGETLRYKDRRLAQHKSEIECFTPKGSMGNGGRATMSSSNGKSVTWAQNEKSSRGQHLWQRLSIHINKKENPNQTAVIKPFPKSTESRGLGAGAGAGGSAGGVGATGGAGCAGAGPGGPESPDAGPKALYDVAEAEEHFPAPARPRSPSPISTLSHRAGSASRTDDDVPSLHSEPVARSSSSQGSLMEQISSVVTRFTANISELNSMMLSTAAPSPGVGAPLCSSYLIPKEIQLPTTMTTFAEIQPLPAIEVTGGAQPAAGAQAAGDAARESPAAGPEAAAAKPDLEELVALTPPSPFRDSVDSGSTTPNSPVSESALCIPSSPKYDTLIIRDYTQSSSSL
Sequence of Sodium-dependent dopamine transporter (Homo sapiens) (Q01959 whole entry): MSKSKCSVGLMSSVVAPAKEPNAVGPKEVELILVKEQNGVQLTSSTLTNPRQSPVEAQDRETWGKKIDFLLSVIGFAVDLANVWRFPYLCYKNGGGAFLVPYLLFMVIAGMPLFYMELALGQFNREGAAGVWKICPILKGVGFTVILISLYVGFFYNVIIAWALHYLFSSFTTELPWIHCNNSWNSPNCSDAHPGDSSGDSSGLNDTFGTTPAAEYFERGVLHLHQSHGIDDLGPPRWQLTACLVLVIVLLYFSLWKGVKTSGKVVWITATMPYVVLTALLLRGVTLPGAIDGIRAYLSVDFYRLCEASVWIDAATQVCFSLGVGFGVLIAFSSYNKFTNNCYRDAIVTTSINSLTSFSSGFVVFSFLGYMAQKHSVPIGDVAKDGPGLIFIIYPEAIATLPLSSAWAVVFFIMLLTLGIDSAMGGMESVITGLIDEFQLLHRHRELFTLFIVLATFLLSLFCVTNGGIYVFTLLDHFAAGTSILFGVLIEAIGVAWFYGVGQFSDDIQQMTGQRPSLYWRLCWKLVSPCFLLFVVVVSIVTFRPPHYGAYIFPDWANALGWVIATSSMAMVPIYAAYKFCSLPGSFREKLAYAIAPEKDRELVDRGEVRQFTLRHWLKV
Sequence of Adenosine receptor A2a (Homo sapiens) (P29274 whole entry): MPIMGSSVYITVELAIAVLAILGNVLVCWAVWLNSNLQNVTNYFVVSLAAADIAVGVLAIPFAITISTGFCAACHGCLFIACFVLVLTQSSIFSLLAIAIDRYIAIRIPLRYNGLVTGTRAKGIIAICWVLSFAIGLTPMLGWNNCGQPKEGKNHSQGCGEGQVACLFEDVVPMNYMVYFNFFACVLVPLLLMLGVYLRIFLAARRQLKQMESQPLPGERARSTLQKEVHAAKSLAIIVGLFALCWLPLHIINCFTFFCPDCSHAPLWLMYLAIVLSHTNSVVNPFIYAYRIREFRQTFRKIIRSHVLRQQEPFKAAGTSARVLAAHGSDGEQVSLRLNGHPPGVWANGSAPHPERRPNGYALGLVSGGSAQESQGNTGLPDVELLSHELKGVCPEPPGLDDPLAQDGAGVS
Sequence of Alpha-1D adrenergic receptor (Homo sapiens) (P25100 whole entry): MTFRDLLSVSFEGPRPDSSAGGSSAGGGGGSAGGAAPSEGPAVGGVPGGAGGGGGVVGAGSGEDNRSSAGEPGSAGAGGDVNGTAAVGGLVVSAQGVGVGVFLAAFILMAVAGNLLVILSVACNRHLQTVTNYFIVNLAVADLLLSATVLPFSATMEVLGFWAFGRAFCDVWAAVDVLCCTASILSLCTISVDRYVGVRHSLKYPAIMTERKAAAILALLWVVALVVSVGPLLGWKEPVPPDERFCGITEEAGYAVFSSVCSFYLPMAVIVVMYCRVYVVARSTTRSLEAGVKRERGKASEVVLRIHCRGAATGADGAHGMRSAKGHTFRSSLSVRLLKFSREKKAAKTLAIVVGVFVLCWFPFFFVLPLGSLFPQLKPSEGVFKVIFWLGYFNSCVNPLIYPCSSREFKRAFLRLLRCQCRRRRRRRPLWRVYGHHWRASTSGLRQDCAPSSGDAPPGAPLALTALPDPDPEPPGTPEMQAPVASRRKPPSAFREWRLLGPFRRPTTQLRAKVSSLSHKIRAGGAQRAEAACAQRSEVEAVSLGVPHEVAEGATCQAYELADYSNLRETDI
Sequence of Amine oxidase [flavin-containing] A (P21397 whole entry): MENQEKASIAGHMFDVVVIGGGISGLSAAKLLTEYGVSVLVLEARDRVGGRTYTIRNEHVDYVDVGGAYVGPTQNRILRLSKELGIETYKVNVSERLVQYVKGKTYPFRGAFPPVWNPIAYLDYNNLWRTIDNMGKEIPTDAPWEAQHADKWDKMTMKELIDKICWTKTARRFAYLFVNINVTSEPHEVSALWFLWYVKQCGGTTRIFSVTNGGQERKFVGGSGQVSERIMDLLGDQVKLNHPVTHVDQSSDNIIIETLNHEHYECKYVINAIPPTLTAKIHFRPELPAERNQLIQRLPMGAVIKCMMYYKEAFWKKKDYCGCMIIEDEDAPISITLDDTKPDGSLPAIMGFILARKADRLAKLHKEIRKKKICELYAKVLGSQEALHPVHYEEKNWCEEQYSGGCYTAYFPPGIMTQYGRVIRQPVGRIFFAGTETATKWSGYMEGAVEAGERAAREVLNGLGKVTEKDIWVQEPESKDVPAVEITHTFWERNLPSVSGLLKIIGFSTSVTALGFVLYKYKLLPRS
Sequence of Muscarinic acetylcholine receptor M2 (Homo sapiens) (P08172 whole entry): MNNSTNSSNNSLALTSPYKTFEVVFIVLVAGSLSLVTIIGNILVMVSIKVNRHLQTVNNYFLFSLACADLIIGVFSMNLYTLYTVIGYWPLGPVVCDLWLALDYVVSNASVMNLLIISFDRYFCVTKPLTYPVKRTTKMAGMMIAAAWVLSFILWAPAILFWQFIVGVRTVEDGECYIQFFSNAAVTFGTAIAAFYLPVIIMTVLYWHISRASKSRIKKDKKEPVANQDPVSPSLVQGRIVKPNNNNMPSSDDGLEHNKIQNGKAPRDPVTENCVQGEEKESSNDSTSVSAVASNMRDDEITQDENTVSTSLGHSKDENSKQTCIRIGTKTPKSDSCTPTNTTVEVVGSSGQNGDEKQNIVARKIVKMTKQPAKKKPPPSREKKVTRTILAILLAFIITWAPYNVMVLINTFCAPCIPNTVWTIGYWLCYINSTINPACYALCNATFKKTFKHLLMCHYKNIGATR
Sequence of Amine oxidase [flavin-containing] B (P27338 whole entry): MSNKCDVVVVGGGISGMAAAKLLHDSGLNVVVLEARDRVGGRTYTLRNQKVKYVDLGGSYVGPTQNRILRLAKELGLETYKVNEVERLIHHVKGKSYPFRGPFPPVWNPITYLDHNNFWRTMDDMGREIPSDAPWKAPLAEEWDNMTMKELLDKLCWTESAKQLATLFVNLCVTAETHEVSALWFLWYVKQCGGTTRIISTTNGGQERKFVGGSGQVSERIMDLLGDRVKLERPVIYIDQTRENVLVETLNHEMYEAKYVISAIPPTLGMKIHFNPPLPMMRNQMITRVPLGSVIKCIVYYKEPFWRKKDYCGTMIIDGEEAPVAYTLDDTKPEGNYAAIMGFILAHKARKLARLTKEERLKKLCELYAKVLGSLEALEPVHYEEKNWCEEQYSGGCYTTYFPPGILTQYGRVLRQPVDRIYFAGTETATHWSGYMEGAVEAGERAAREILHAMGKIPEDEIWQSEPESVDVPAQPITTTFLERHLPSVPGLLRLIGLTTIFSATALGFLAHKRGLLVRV
Sequence of Sodium-dependent serotonin transporter (Homo sapiens) (P31645 whole entry, looked up): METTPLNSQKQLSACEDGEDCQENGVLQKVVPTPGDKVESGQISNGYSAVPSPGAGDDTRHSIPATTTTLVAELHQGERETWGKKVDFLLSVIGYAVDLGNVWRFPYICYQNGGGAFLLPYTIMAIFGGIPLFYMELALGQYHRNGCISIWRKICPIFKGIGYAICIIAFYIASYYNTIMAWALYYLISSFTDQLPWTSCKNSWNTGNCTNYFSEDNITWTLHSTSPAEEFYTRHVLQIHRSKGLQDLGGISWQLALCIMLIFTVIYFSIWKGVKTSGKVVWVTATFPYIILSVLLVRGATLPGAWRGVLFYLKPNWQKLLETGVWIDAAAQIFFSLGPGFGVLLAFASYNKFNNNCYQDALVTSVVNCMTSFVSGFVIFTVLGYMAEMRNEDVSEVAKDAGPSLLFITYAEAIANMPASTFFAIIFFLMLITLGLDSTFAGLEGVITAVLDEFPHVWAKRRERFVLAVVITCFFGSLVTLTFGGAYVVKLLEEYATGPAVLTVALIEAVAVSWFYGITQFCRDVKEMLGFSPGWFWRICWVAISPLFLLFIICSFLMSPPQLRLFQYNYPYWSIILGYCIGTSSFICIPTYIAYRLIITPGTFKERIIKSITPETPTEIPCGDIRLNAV

inhibition [1]: 60% | half-life [2]: 18 min | inhibition [3]: inactive | half-life [4]: 66 min | inhibition [5]: 63% | half-life [6]: > 180 min | half-life [7]: 24 min | inhibition (INH) [8]: Not Active | inhibition [9]: inactive | inhibition [11]: inactive | inhibition [12]: inactive | inhibition (INH) [13]: Not Active | pIC50 [14]: 8.36 | inhibition [15]: inactive | inhibition [16]: 66% | inhibition [17]: inactive
SMILES: Cc1cccc(NC(=O)c2nn(C)c(-c3ccccc3)c2C)n1
Activity (Mus musculus [10]): 53.3%

half-life [2]: 36 min | half-life [4]: 82 min | half-life [7]: 56 min | pIC50 [14]: 8.96 | bioavailability [20]: 31% | bioavailability [22]: < 2%
SMILES: Cc1cccc(NC(=O)c2nn(C)c(-c3ccc(F)cc3)c2C)n1
ED50 (Mus musculus [18]): 1.1 mg/kg | Activity (Mus musculus [19]): Non-toxic | Activity (Rattus norvegicus): 10.9% | Activity (Mus musculus [21]): 61.1%
